PMC3972754 (European biophysics journal : EBJ, 2013)
Where a name gives a salt, the structure may show the parent alone. Read-outs that look alike come from different tables or passages of the source.

How the values were obtained:
[1] = target: T1, cPAH (phenylalanine hydroxylase from Chromobacterium violaceum) (Chromobacterium violaceum, UniProt P30967); assay: ITC, one-site model; type: binding
T1 sequence (P30967 1-297): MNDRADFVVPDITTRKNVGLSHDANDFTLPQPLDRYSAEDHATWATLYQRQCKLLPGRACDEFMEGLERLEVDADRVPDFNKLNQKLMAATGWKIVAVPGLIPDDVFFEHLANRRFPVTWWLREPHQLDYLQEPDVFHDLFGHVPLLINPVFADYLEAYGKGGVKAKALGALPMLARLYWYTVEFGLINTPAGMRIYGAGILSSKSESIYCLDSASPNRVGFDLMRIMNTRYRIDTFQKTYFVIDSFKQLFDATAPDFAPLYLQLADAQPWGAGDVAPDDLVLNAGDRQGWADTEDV

[2] = target: T1, cPAH (phenylalanine hydroxylase from Chromobacterium violaceum); assay: tyrosine formation at […] nm, initial rates; type: biochemical; conditions: 20 °C, 0.1 M Na-HEPES pH 7.4, O2 saturated, FeSO4, 350 µM DMPH4
[3] = target: T2, cPAH (phenylalanine hydroxylase from Chromobacterium violaceum) (Chromobacterium violaceum, UniProt P30967, Y155A); assay: biochemical
[4] = target: T3, cPAH (phenylalanine hydroxylase from Chromobacterium violaceum) (Chromobacterium violaceum, UniProt P30967, S203P); assay: biochemical
[5] = target: T4, cPAH (phenylalanine hydroxylase from Chromobacterium violaceum) (Chromobacterium violaceum, UniProt P30967, F258A); assay: biochemical
[6] = target: T5, cPAH (phenylalanine hydroxylase from Chromobacterium violaceum) (Chromobacterium violaceum, UniProt P30967, T254A); assay: biochemical
[7] = target: T4, cPAH (phenylalanine hydroxylase from Chromobacterium violaceum); assay: biochemical; remark: listed apart in the source
[8] = target: T1, cPAH (phenylalanine hydroxylase from Chromobacterium violaceum); assay: ITC; type: binding
Method in brief: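 Untagged or GST-cleaved C. violaceum cPAH (WT or point mutants), dialysed overnight against 50 mM HEPES pH 7.4. Amino-acid ligand (1–10 mM) titrated into 50–100 µM protein over 18 × 2 µL injections. Buffer-only reference subtracted; one-site fit; duplicates. Anaerobic variant (argon, 25 °C): apo enzyme reconstituted with 0.5–1.0 mol ferrous ammonium sulfate per mol PAH, plus 200 µM pterin cofactor, equilibrated 15 min.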

[9] = target: T2, cPAH (phenylalanine hydroxylase from Chromobacterium violaceum); assay: biochemical; remark: listed apart in the source
[10] = target: T5, cPAH (phenylalanine hydroxylase from Chromobacterium violaceum); assay: biochemical; remark: listed apart in the source
[11] = target: T3, cPAH (phenylalanine hydroxylase from Chromobacterium violaceum); assay: biochemical; remark: listed apart in the source

N[C@@H](Cc1ccccc1)C(=O)O [phenylalanine]
Kd [1]: 24 ± 1.1 µM
Km [2]: 244 ± 40.8 µM
Kd [3]: 559 ± 30 µM
Kd [4]: 7 ± 0.3 µM
Kd [5]: 775 ± 44 µM
Kd [6]: 376 ± 10 µM

C[C@H](O)[C@H](O)[C@H]1CNc2nc(N)[nH]c(=O)c2N1 [BH4, (6R)-5,6,7,8-tetrahydrobiopterin dihydrochloride]
Kd [7]: 29.3 ± 1.6 µM
Kd [8]: 23.5 ± 1.6 µM
Kd [9]: 16.2 ± 0.7 µM
Kd [10]: 43.6 ± 4.2 µM
Kd [11]: 35.2 ± 3.3 µM
